Assay results as given in ChEMBL document CHEMBL1156127, “Synthesis, anticonvulsant activity and 3D-QSAR study of some prop-2-eneamido and 1-acetyl-pyrazolin derivatives of aminobenzothiazole” (Eur J Med Chem, 2010).

Assays:
[1] = species on record: Mus musculus; assay: Protection index, ratio of TD50 to ED50 by MES test for albino mouse; format: functional
How it was run: (§1)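 Mice were trained on a 3.2 cm rod turning at 6 rpm, then dosed ip at 20–1000 µmol/kg and tested at 0.5 h. […] PI = TD50/ED50, with ED50 from the MES test.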

[2] = Neurotoxicity in ip dosed albino mouse during 1 min by rotarod test; format: toxicity, organism-based; settings: in vivo; how it was run: as §1
[3] = tested on: Mus musculus; assay: Anticonvulsant activity in ip dosed albino mouse assessed as absence of hind limb tonic extension after 0.5 hrs by MES test; format: functional, Hindlimb; settings: for ED50: Mus musculus, albino, Hindlimb, ip, 0.5 h
How it was run: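 Mice given compound ip at 20–1000 µmol/kg, suspended in 0.5% methyl cellulose/water. Seizure induced 0.5 h later by electroconvulsometer, 50 mA, 60 cycle alternating current, 0.25 s via ear clip electrodes. Protection is reduced duration or absence of hind limb tonic extension. ED50 from at least three doses giving 10–90% protection.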

[4] = tested on: Mus musculus; assay: Anticonvulsant activity in ip dosed albino mouse treated 0.5 hrs before PTZ challenge by scPTZ test; format: functional
How it was run: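 Compound given ip (20–1000 µmol/kg in 0.5% methyl cellulose) 0.5 h before pentylenetetrazole, which was dissolved in 0.9% NaCl and injected subcutaneously in the posterior midline of mice. Onset and severity of convulsions were scored, and ED50 was derived.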

Row | Structure (SMILES) | PI [1] | TD50 at 1 min [2] | pED50 [3] | ED50 [3] | ED50 [4]
1 | COc1ccc(/C=C/C(=O)Nc2nc3ccccc3s2)cc1 | 1.24 | 540 µmol/kg | 3.36 | 435 µmol/kg | 
2 | COc1ccc(/C=C/C(=O)Nc2nc3ccc(C)cc3s2)cc1O | 1.18 | 321 µmol/kg | 3.57 | 271 µmol/kg | 
3 | O=C(/C=C/c1ccc(O)cc1)Nc1nc2ccccc2s1 | 1.78 | 925 µmol/kg | 3.29 | 517 µmol/kg | 
4 | CC(=O)N1N=C(Nc2nc3ccc(Cl)cc3s2)CC1c1ccccc1 (stereo unspecified) | 1.52 | 245 µmol/kg | 3.79 | 161 µmol/kg | 
5 | Cc1ccc2nc(NC(=O)/C=C/c3ccco3)sc2c1 | 1.19 | 603 µmol/kg | 3.3 | 505 µmol/kg | 
6 | O=C(/C=C/c1ccc(Cl)cc1)Nc1nc2ccc([N+](=O)[O-])cc2s1 | 3.03 | 787 µmol/kg | 3.59 | 259 µmol/kg | 
7 | CC(=O)N1N=C(Nc2nc3ccccc3s2)CC1c1ccc(O)cc1 (stereo unspecified) | 2.06 | 513 µmol/kg | 3.6 | 249 µmol/kg | 
8 | COc1ccc(C2CC(Nc3nc4ccc(Cl)cc4s3)=NN2C(C)=O)cc1O (stereo unspecified) | 2.16 | 276 µmol/kg | 3.89 | 127 µmol/kg | 132 µmol/kg
9 | COc1ccc(/C=C/C(=O)Nc2nc3ccc(Cl)cc3s2)cc1O | 1.46 | 470 µmol/kg | 3.51 | 320 µmol/kg | 
10 | CC(=O)N1N=C(Nc2nc3ccccc3s2)CC1c1ccc(Cl)cc1 (stereo unspecified) | 1.73 | 364 µmol/kg | 3.68 | 209 µmol/kg | 
11 | O=C(/C=C/c1ccc(Cl)cc1)Nc1nc2ccc(Cl)cc2s1 | 2.82 | 576 µmol/kg | 3.69 | 204 µmol/kg | 
12 | COc1ccc(C2CC(Nc3nc4ccc([N+](=O)[O-])cc4s3)=NN2C(C)=O)cc1 (stereo unspecified) | 1.69 | 246 µmol/kg | 3.84 | 145 µmol/kg | 149 µmol/kg
13 | CC(=O)N1N=C(Nc2nc3ccc([N+](=O)[O-])cc3s2)CC1c1ccc(O)cc1 (stereo unspecified) | 1.29 | 210 µmol/kg | 3.79 | 162 µmol/kg | 
14 | CC(=O)N1N=C(Nc2nc3ccc(C)cc3s2)CC1c1ccco1 (stereo unspecified) | 1.51 | 243 µmol/kg | 3.79 | 160 µmol/kg | 
15 | COc1ccc(C2CC(Nc3nc4ccc([N+](=O)[O-])cc4s3)=NN2C(C)=O)cc1O (stereo unspecified) | 1.43 | 256 µmol/kg | 3.75 | 178 µmol/kg | 
16 | O=C(/C=C/c1ccco1)Nc1nc2ccc(Cl)cc2s1 | 1.2 | 658 µmol/kg | 3.26 | 544 µmol/kg | 
17 | O=C(/C=C/c1ccc(O)cc1)Nc1nc2ccc(Cl)cc2s1 | 1.28 | 413 µmol/kg | 3.49 | 322 µmol/kg | 
18 | Cc1ccc2nc(NC(=O)/C=C/c3ccccc3)sc2c1 | 1.4 | 534 µmol/kg | 3.42 | 380 µmol/kg | 
19 | O=C(/C=C/c1ccccc1)Nc1nc2ccc([N+](=O)[O-])cc2s1 | 1.3 | 633 µmol/kg | 3.31 | 485 µmol/kg | 
20 | COc1ccc(C2CC(Nc3nc4ccccc4s3)=NN2C(C)=O)cc1 (stereo unspecified) | 1.63 | 369 µmol/kg | 3.65 | 226 µmol/kg | 
21 | O=C(/C=C/c1ccccc1)Nc1nc2ccc(Cl)cc2s1 | 1.34 | 570 µmol/kg | 3.37 | 425 µmol/kg | 

Row | Structure (SMILES) | PI [1] | TD50 at 1 min [2] | pED50 [3] | ED50 [3] | ED50 [4]
22 | Cc1ccc2nc(NC(=O)/C=C/c3ccc(Cl)cc3)sc2c1 | 2.67 | 408 µmol/kg | 3.82 | 152 µmol/kg | 
23 | CC(=O)N1N=C(Nc2nc3ccc([N+](=O)[O-])cc3s2)CC1c1ccc(Cl)cc1 (stereo unspecified) | 2.48 | 328 µmol/kg | 3.88 | 132 µmol/kg | 138 µmol/kg
24 | O=C(/C=C/c1ccc(O)cc1)Nc1nc2ccc([N+](=O)[O-])cc2s1 | 1.57 | 602 µmol/kg | 3.42 | 382 µmol/kg | 
25 | COc1ccc(C2CC(Nc3nc4ccccc4s3)=NN2C(C)=O)cc1O (stereo unspecified) | 1.47 | 382 µmol/kg | 3.59 | 259 µmol/kg | 
26 | O=C(/C=C/c1ccco1)Nc1nc2ccccc2s1 | 1.15 | 898 µmol/kg | 3.11 | 781 µmol/kg | 
27 | Cc1ccc2nc(NC(=O)/C=C/c3ccc(O)cc3)sc2c1 | 1.42 | 387 µmol/kg | 3.57 | 271 µmol/kg | 
28 | O=C(/C=C/c1ccc(Cl)cc1)Nc1nc2ccccc2s1 | 1.1 | 402 µmol/kg | 3.44 | 367 µmol/kg | 
29 | CC(=O)N1N=C(Nc2nc3ccc([N+](=O)[O-])cc3s2)CC1c1ccco1 (stereo unspecified) | 1.29 | 355 µmol/kg | 3.56 | 274 µmol/kg | 
30 | O=C(/C=C/c1ccccc1)Nc1nc2ccccc2s1 | 1.28 | 832 µmol/kg | 3.19 | 646 µmol/kg | 
31 | COc1ccc(/C=C/C(=O)Nc2nc3ccc(Cl)cc3s2)cc1 | 1.79 | 465 µmol/kg | 3.59 | 259 µmol/kg | 
32 | COc1ccc(/C=C/C(=O)Nc2nc3ccccc3s2)cc1O | 1.12 | 556 µmol/kg | 3.31 | 495 µmol/kg | 
33 | COc1ccc(/C=C/C(=O)Nc2nc3ccc([N+](=O)[O-])cc3s2)cc1 | 1.47 | 466 µmol/kg | 3.5 | 315 µmol/kg | 
34 | CC(=O)N1N=C(Nc2nc3ccccc3s2)CC1c1ccccc1 (stereo unspecified) | 1.57 | 498 µmol/kg | 3.5 | 315 µmol/kg | 
35 | CC(=O)N1N=C(Nc2nc3ccc(Cl)cc3s2)CC1c1ccco1 (stereo unspecified) | 1.82 | 387 µmol/kg | 3.67 | 212 µmol/kg | 
36 | O=C(/C=C/c1ccco1)Nc1nc2ccc([N+](=O)[O-])cc2s1 | 1.39 | 834 µmol/kg | 3.22 | 597 µmol/kg | 
37 | COc1ccc(/C=C/C(=O)Nc2nc3ccc([N+](=O)[O-])cc3s2)cc1O | 2.13 | 793 µmol/kg | 3.43 | 372 µmol/kg | 
38 | CC(=O)N1N=C(Nc2nc3ccc(Cl)cc3s2)CC1c1ccc(O)cc1 (stereo unspecified) | 1.97 | 210 µmol/kg | 3.97 | 106 µmol/kg | 107 µmol/kg
39 | COc1ccc(/C=C/C(=O)Nc2nc3ccc(C)cc3s2)cc1 | 2.24 | 468 µmol/kg | 3.68 | 209 µmol/kg | 
40 | CC(=O)N1N=C(Nc2nc3ccccc3s2)CC1c1ccco1 (stereo unspecified) | 1.41 | 538 µmol/kg | 3.42 | 382 µmol/kg | 
41 | CC(=O)N1N=C(Nc2nc3ccc([N+](=O)[O-])cc3s2)CC1c1ccccc1 (stereo unspecified) | 1.65 | 357 µmol/kg | 3.67 | 216 µmol/kg | 
42 | O=C1NC(=O)C(c2ccccc2)(c2ccccc2)N1 [PHENYTOIN] | 8.01 | 110 µmol/kg |  | 13.8 µmol/kg | 
